The results in this text go back to ChEMBL document CHEMBL1128295 (J Med Chem, 1995).

Assay [1] has as its target Histamine H1 receptor (Cavia porcellus) (UniProt P31389). Description: H1-Histamine receptor agonism on guinea pig ileum as intrinsic activity given as 1.0 with respect to histamine (paired 't'test; p>0.05). Format: functional, tissue-based.
Assay [2] shares this target. Description: Contractile effect on isolated guinea pig aorta is a measure of H1 (histamine) receptor agonistic activity relative to histamine. Type of assay: functional, tissue-based. In outline: (§1)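 Endothelium-denuded 4–6 mm guinea pig thoracic aortic rings, isometric (preload 10 mN), modified Krebs-Henseleit, 37 °C, 95% O2/5% CO2. […] Cumulative curves with 30 μM corticosterone, 100 μM cimetidine, 0.1 μM (R,S)-propranolol and phentolamine present.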

For assay [3] the target is unchanged. Description: H1-Histamine receptor agonism on Guinea pig aorta was evaluated as Intrinsic activity given as 1.0 with respect to histamine (paired 't'test;p>0.05)(SEM 0.01-0.12). Type of assay: functional, tissue-based.
The target is the same in assay [4]. Kind of assay: Contractile effect on isolated guinea pig ileal segments by H1 (histamine) receptor agonism. Format: functional.
Assay [5] shares this target. Kind of assay: Contractile effects on guinea pig aorta as histamine H1 receptor agonism. Format: functional, tissue-based. In outline:
as §1

Assay [6] has the same target. Kind of assay: Contractile effect on isolated guinea pig ileal segments is a measure of H1 (histamine) receptor agonistic activity relative to histamine. Type of assay: functional.
Assay [7] has the same target. Description: The H1 receptor-mediated nature of the ileum contractionhas been verified by competition experiments with the H1 receptor antagonist mepyramine. Format: functional, tissue-based.
Assay [8] deals with Histamine H2 receptor (Cavia porcellus) (UniProt P47747). Kind of assay: Histamine H2 receptor agonism activity was determined on the isolated Guinea pig Atrium was determined as Intrinsic activity with respect to Histamine. Type of assay: functional. In outline:
(§2)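 Spontaneously beating guinea pig right atrium, isometric, resting force 5 mN, (R,S)-metoprolol 300 nM present throughout.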

Assay [9] shares this target. Description: Histamine H2 receptor agonism activity was determined on the isolated Guinea pig Atrium was determined as pD'2. Format: functional. In outline:
as §2

The target of assay [10] is Histamine H1 receptor (Cavia porcellus) (UniProt P31389). Kind of assay: H1-Histamine receptor agonism on Guinea pig aorta was evaluated as Intrinsic activity given as 1.0 with respect to histamine (paired 't'test;p>0.05). Format: functional, tissue-based. In outline:
as §1

In assay [11] the target is Histamine H1 receptor (Mus musculus) (UniProt P70174). Kind of assay: In vivo binding of H1 receptor Agonists measured by binding of [3H]mepyramine to Mouse cerebral cortex at the dosage of ( 3 mg/kg(no. of mice treated=5 ). Particulars: at 3 mg/kg.
Chain of Histamine H1 receptor (Mus musculus) (P70174 whole entry, looked up): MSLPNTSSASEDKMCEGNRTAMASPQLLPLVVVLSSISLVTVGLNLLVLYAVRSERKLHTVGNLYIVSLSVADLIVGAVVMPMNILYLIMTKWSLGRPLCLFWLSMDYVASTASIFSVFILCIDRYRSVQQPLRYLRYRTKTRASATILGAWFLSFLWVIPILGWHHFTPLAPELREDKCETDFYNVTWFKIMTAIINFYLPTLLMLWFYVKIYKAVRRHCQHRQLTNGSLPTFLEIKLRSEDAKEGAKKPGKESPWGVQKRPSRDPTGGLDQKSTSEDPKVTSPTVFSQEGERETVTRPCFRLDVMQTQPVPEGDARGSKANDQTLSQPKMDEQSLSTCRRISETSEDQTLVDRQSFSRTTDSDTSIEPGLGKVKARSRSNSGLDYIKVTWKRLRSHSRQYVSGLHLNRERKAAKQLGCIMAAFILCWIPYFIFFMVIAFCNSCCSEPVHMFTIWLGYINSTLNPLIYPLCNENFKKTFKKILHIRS
Assay [12] has the same target. Description: In vivo binding of H1 receptor Agonists measured by binding of [3H]mepyramine to Mouse cerebral cortex at the dosage of ( 10 mg/kg(no. of mice treated=5 ). The note with it: at 10 mg/kg.
Assay [13] shares this target. Kind of assay: In vivo binding of H1 receptor Agonists measured by binding of [3H]mepyramine to Mouse cerebral cortex at the dosage of ( 100 mg/kg(no. of mice treated= 3 ). Particulars: at 100 mg/kg.
Assay [14] has the same target. Kind of assay: In vivo binding of H1 receptor Agonists measured by binding of [3H]-Mepyramine to Mouse cerebral cortex at the dosage of ( 300 mg/kg(no. of mice treated= 3 ). Particulars: at 300 mg/kg.
The target is the same in assay [15]. Kind of assay: In vivo binding of H1 receptor Agonists measured by binding of [3H]mepyramine to Mouse cerebral cortex at the dosage of ( 30 mg/kg(no. of mice treated= 5 ). Particulars: at 30 mg/kg.
Assay [16] concerns the target Histamine H1 receptor (Cavia porcellus) (UniProt P31389). Description: The H1 receptor-mediated nature of the ileum contractionhas been verified by competition experiments with the H1 receptor antagonist mepyramine;O=effect could be antagonized with 1 uM Mepyramine added to the bath solution when a plateau was rea. Format: functional, tissue-based.
The target is the same in assay [17]. Kind of assay: Contractile effects of compound on the guinea pig aorta as a measure of histamine H1 receptor agonism; f - effect could be antagonized with 1 pM mepyramine added to the bath solution when a plateau was reached. Format: functional, tissue-based. Particulars: filed as agonist, in the assay text read “1 µM mepyramine” for “1 pM mepyramine”. In outline: as §1

Assay [18] is filed under the species Cavia porcellus. Description: Relative activity with respect to Histamine on guinea pig ileum.. Format: functional. In outline:
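Guinea pig ileum segments (either sex), 1.5 cm, mounted isotonically under 5 mN preload in Tyrode solution with 0.1 μM atropine, 95% O2/5% CO2 gassed, 37 °C. […] Potency is read from graphically analysed concentration–effect curves as geometric means.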

For assay [19], the target named is Histamine H1 receptor (Cavia porcellus) (UniProt P31389). Description: H1-Histamine receptor agonism on Guinea pig aorta was evaluated as Intrinsic activity given as 1.0 with respect to histamine (paired 't'test;p>0.05) (SEM0.03-0.18). Type of assay: functional, tissue-based. In outline:
as §1

Assay [20] has the same target. Description: The H1 receptor-mediated nature of the ileum contractionhas been verified by competition experiments with the H1 receptor antagonist mepyramine; O=effect could be antagonized with 1 uM Mepyramine added to the bath solution when a plateau was re. Format: functional, tissue-based.
For assay [21] the target is unchanged. Description: H1-Histamine receptor agonism on Guinea pig aorta was evaluated as Intrinsic activity given as 1.0 with respect to histamine (paired 't'test;p>0.05) (SEM 0.01-0.12). Type of assay: functional, tissue-based. In outline: as §1

Structures are written as SMILES. Active and inactive are the calls of the source. The calls are words filed in the database; no cut-off is given here. A value given as a limit tells only on which side of the number the result lay.

One may read the pKb as the negative decadic logarithm of the Kb, by convention in mol/L.

Chain of Histamine H2 receptor (Cavia porcellus) (P47747 whole entry): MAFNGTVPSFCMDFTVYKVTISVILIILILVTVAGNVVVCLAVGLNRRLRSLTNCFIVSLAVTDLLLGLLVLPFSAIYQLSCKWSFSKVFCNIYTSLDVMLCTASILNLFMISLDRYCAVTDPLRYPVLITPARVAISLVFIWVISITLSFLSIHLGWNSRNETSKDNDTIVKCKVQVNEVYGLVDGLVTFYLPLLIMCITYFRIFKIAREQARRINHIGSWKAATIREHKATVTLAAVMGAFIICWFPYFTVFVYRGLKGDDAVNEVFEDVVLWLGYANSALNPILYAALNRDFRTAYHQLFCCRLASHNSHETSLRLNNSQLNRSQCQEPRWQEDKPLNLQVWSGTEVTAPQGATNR
Chain of Histamine H1 receptor (Cavia porcellus) (P31389 whole entry): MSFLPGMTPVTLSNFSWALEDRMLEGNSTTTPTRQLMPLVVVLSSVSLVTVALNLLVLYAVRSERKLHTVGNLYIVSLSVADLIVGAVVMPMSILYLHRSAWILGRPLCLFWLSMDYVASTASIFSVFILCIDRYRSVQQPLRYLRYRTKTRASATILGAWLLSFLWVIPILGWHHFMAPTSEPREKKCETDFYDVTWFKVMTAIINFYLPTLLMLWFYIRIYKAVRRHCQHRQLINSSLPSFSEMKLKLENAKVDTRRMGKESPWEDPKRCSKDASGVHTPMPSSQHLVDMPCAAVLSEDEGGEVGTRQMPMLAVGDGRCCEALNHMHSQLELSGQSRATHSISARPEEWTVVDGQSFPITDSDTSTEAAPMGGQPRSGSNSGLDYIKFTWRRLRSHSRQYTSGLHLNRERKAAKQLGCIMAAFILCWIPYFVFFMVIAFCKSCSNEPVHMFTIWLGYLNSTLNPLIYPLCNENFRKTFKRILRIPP

On to `NCCc1c[nH]c(-c2ccc[nH]2)n1`, for which the Intrinsic activity in [1] amounted to 0.93; in assay [3] it was 0.74. Also, the Relative activity is 12% in assay [2] and 14% in assay [6]. Moreover, the pD2 in assay [4] turned out to be 5.86. The results for the pKb in assay [5] and in assay [7] were 9.27 and 9.03, respectively.

Consider `NCCc1c[nH]c(-c2ccsc2)n1`, for which the Intrinsic activity turned out to be 1 in [1], 0.43 in assay [3] and 0.13 in assay [8]. Moreover, the Relative activity in [2] is 19%; in assay [6], 66%. Besides, the pD2 in assay [4] amounted to 6.52. The pKb in assay [5] was determined as 9.01; in assay [7], 9.13. This molecule also gave a pD'2 in assay [9] of less than 3.

For the molecule `NCCc1c[nH]c(-c2cccc(C(F)(F)F)c2)n1`, the Intrinsic activity in assay [1] was 1; in assay [10], 0.8; in assay [8] it was 0. For the same molecule, the Control was found to be 101% in [11]; 122% in assay [12]; 112% in assay [13]; 129% in assay [14]; 98% in [15]. Besides, the figures for the Relative activity in [2] and in assay [6] were 94% and 128%, respectively. The same molecule came in with a pD2 in [4] of 6.81. For the same molecule, the pKb in assay [5] is 9.04; in assay [7] it was 9.14. In addition, the pD'2 in assay [9] was 3.48.

`NCCc1c[nH]c(-c2ccc(C(F)(F)F)cc2)n1` came in with an Intrinsic activity in [1] of 0.24. Also, in assay [16], the pKb result was “Active”. In assay [4], this molecule had a pD2 of 4.6. Besides, the Relative activity in assay [6] was less than 1%.

Consider `NCCc1c[nH]c(Cc2cccs2)n1`, for which the results for the Intrinsic activity in assay [1] and in assay [3] were 1 and 0.45, respectively. In addition, the values for the Relative activity in assay [2] and in assay [6] were 0.8% and 3%, respectively. Besides, the pKb entry in [17] is “Agonist”; in assay [7], 8.92. Moreover, the pD2 in assay [4] is 5.09.

On to `NCCc1nccs1`, for which the Intrinsic activity is 1 in [1] and 1.02 in [10]. Moreover, the Relative activity was found to be 18% in assay [2], 20% in assay [18] and 45% in assay [6]. Also, the pD2 in [4] came out at 6.36. Further, the pKb in assay [5] came to 9.02; in assay [7], 9.17.

`NCCc1c[nH]c(-c2ccccc2C(F)(F)F)n1` yielded an Intrinsic activity in assay [1] of 0.26. In assay [16], the pKb result was “Active”. In addition, the pD2 in [4] was 4.47. Also, the Relative activity in [6] is less than 1%.

In the case of `NCCc1c[nH]c(-c2cccs2)n1`, the Intrinsic activity in assay [1] worked out at 1; in assay [19], 0.5; in assay [8], 0.25. The Relative activity in [2] was determined as 12%; in assay [6], 46%. This molecule came in with a pD2 in [4] of 6.36. The pKb in [5] amounted to 8.83; in assay [7], 8.93. For the same molecule, in assay [9], the pD'2 was less than 3.

As for `NCCc1c[nH]c(-c2ccc3ccccc3c2)n1`, in [20], the pKb entry was “Active”. The molecule further yielded an Intrinsic activity in assay [1] of 0.24. For the same molecule, the pD2 in assay [4] was found to be 4.85. The Relative activity in assay [6] was 1%.

`NCCc1c[nH]c(Cc2cccc(C(F)(F)F)c2)n1`: the pKb entry in assay [20] was “Active”. The same molecule gave an Intrinsic activity in assay [1] of 0.28. This molecule also showed a pD2 in assay [4] of 4.57. Also, the Relative activity in assay [6] is less than 1%.

For `NCCc1c[nH]c(-c2ccco2)n1`, the Intrinsic activity in assay [1] was found to be 1; in assay [21] it was 0.47; in [8], 0.36. Besides, the Relative activity was determined as 23% in assay [2] and 47% in assay [6]. For the same molecule, the pD2 in [4] is 6.37. For the same molecule, the pKb amounted to 9.28 in assay [5] and 9.16 in assay [7]. The molecule also yielded a pD'2 in assay [9] of less than 3.

As to `NCCc1c[nH]c(-c2csc(Br)c2)n1`, the Intrinsic activity is 1 in assay [1] and 0.6 in [3]. Besides, the figures for the Relative activity in assay [2] and in assay [6] were 11% and 26%, respectively. The same molecule displayed a pD2 in assay [4] of 6.11. Besides, the pKb in assay [5] turned out to be 8.63; in assay [7], 9.04.
